Holding throughout (type): functional
Assay [1] has as its system A-431. Briefly: In vivo inhibitory activity against A431 tumor implanted in athymic mice at 3.13 mg/kg […]. To be noted: Mus musculus. The essentials:
(§1)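 A431 squamous carcinoma cells (EGF receptor-overexpressing) implanted under the kidney capsule of athymic mice, N = 6 per group. Dosed once daily for 5 days starting the day after implantation. Tumor size assessed 7 days after implantation; result given as % inhibition of tumor growth, with deaths counted per group.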

The subject of assay [2] is A-431. Kind of assay: In vivo inhibitory activity against A431 tumor implanted in athymic mice at 50 mg/kg […]. To be noted: Mus musculus. Put shortly: as §1
Assay [3] has as its system A-431. Kind of assay: In vivo inhibitory activity against A431 tumor implanted in athymic mice at 25 mg/kg […]. To be noted: Mus musculus. Put shortly: as §1
The species named for another assay is Mus musculus. Kind of assay: Selectivity for EGF over insulin receptors. The essentials: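 Ratio of insulin-stimulated IC50 to EGF-stimulated IC50, both from [3H]thymidine incorporation in EGF receptor-transfected NIH3T3 cells (1 h preincubation, 16 h mitogen stimulation, 1-h label).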
In assay [4] the test system is A-431. Kind of assay: In vivo inhibitory activity against A431 tumor implanted in athymic mice at 12.5 mg/kg […]. Particulars: Mus musculus. The essentials:
as §1

The molecule `COc1ccc(Cc2nc(NC3=NC(=O)N(C)C3=O)n(C)c2Cc2ccc(O)cc2)cc1` had an inhibition in vivo at 3.13 mg/kg with A-431 [1] of 35%. The inhibition in vivo at 50 mg/kg in the assay on A-431 [2] turned out to be 96.4%. In the assay on A-431 [3], this molecule had an inhibition in vivo at 25 mg/kg of 87.4%. The Selectivity in the assay listed under Mus musculus stood at 21. Also, in the assay on A-431 [4], 12.5 mg/kg produced 52% inhibition in vivo.

Molecule `COc1ccc(Cc2cn(Cc3ccc(OC)cc3)c(NC3=NC(=O)N(C)C3=O)n2)cc1` displayed a Selectivity in the assay listed under Mus musculus of 0.18.

The molecule `COc1ccc(Cc2cn(Cc3ccc(O)cc3)c(NC3=NC(=O)N(C)C3=O)n2)cc1` displayed a Selectivity in the assay filed under Mus musculus of 0.43.

Broadly, the inhibition in vivo is the drop in the measured response relative to a control, in per cent. A higher inhibition in vivo goes with strong suppression.

These data come from ChEMBL document CHEMBL1131126, “Naamidine A is an antagonist of the epidermal growth factor receptor and an in vivo active antitumor agent” (J Med Chem, 1998).
